What is called IC50 is the concentration that gives 50% inhibition. Low readings indicate greater potency, high ones weaker potency.

This note sets out measurements from ChEMBL document CHEMBL1144898, “Structure-based design and synthesis of novel potent Na+,K+ -ATPase inhibitors derived from a 5alpha,14alpha-androstane scaffold as positive inotropic compounds” (J Med Chem, 2003).

The target in series [1] is Sodium/potassium-transporting ATPase. Nature of the series: Inhibitory activity against Na+/K+ ATPase was determined. It is filed as protein-complex assay, Canis lupus familiaris.
The subject of series [2] is Sodium/potassium-transporting ATPase (Canis lupus familiaris). Nature of the series: Inhibition activity against Na+/K+ ATPase (relative potency in comparison to digitoxigenin).
Series [3] concerns Cavia porcellus. Nature of the series: Inotropic activity by slow intravenous infusion in anesthetized guinea pigs(Maximal increase in+dp/dtmax). In kind it is functional. In outline: (§1)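 Anesthetized guinea pigs given compound by slow intravenous infusion; contractility read as +dP/dtmax. Values are the maximal increase in +dP/dtmax, the dose inducing the maximum inotropic effect, and the dose raising +dP/dtmax by 80% taken from dose–response curves.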

In series [4] the test system is Cavia porcellus. Nature of the series: Inotropic activity by slow intravenous infusion in anesthetized guinea pigs (dead/treated ratio = 1/3). In kind it is functional.
The subject of series [5] is Cavia porcellus. Briefly: Inotropic activity by slow intravenous infusion in anesthetized guinea pigs(Inotropic potency:dose increasing +dp/dtmax by 80%). In kind it is functional. The method in brief: as §1
Series [6] concerns Cavia porcellus. Nature of the series: Inotropic activity by slow intravenous infusion in anesthetized guinea pigs(Dose inducing maximum positive inotropic effect). It is filed as functional. In outline: as §1
Series [7] deals with Cavia porcellus. Nature of the series: Inotropic activity by slow intravenous infusion in anesthetized guinea pigs (dead/treated ratio = 3/3). It is filed as functional.
Series [8] can be described thus: (§2) Inotropic activity by slow intravenous infusion in anesthetized guinea pigs. It is filed as organism-based, Cavia porcellus. The settings on record: guinea pig, in vivo, read-out: LD/ED80.
For series [9], the system named is Cavia porcellus. Briefly: Inotropic activity by slow intravenous infusion in anesthetized guinea pigs (dead/treated ratio = 10/10). In kind it is functional.
The test system of series [10] is Cavia porcellus. Briefly: Inotropic activity by slow intravenous infusion in anesthetized guinea pigs (dead/treated ratio = 1/5). In kind it is functional.
Series [11] concerns Cavia porcellus. The series is described as §2. It is filed as organism-based. The settings on record: guinea pig, in vivo.
In series [12] the test system is Cavia porcellus. Nature of the series: Inotropic activity by slow intravenous infusion in anesthetized guinea pigs (dead/treated ratio = 7/8). In kind it is functional.

On to `C[C@H]1/C(=C/C(=O)OCCN(C)C)CCC2C1C(=O)CC1C(C)(C)[C@@H](O)CC[C@]21C` (stereo not given in full) [CASSAINE], for which the half-maximal inhibitory concentration (IC50) in series [1] was 5000 nM. The Relative potency in [2] came to 0.1.

In turn, `C[C@]12CC/C(=N/OCCCN)C[C@@H]1[C@H](O)CC1C2CC[C@]2(C)C(O)CC[C@@H]12` (stereo not given in full) gave a half-inhibitory concentration (IC50) in series [1] of 3000 nM.

Take `C[C@]12CC/C(=N/OCCN)C[C@@H]1[C@H](O)CC1C2CC[C@]2(C)C(O)CC[C@@H]12` (stereo not given in full): the 50% inhibitory concentration (IC50) in series [1] was found to be 12000 nM.

For the compound `C[C@]12CC/C(=N\OCCCN)C[C@@H]1C(=O)C[C@@H]1[C@@H]2CC[C@]2(C)C(=O)CC[C@@H]12`, the Increase in the series with Cavia porcellus [3] is on record as 129%. In the series with Cavia porcellus [4], the Dead/treated is on record as 1. For the same compound, in the series on Cavia porcellus [5], the ED80 was 6.55 µM/kg. The EDmax in the series with Cavia porcellus [6] was 18.2 µM/kg. In series [1], the IC50 was determined as 800 nM.

Turning to `C[C@]12CC/C(=N\OCCN)C[C@@H]1[C@H](O)C[C@@H]1[C@@H]2CC[C@]2(C)C(O)CC[C@@H]12` (stereo not given in full), the Increase with Cavia porcellus [3] is on record as 158%. Besides, the Dead/treated in the series on Cavia porcellus [7] was 3. In the series with Cavia porcellus [5], this compound came in with an ED80 of 0.97 µM/kg. The same compound yielded an EDmax in the series on Cavia porcellus [6] of 4.13 µM/kg. Besides, the selectivity ratio in series [8] was 9.6. This compound yielded an IC50 in series [1] of 2000 nM.

In the case of `C[C@H]1O[C@@H](O[C@H]2[C@@H](O)C[C@H](O[C@H]3[C@@H](O)C[C@H](O[C@H]4CC[C@@]5(C)[C@H](CC[C@@H]6[C@@H]5C[C@@H](O)[C@]5(C)[C@@H](C7=CC(=O)OC7)CC[C@]65O)C4)O[C@@H]3C)O[C@@H]2C)C[C@H](O)[C@@H]1O` [DIGOXIN], the Increase in the series on Cavia porcellus [3] stood at 127%. The Dead/treated in the series with Cavia porcellus [9] turned out to be 10. In the series with Cavia porcellus [5], this compound gave an ED80 of 0.41 µM/kg. Further, the EDmax in the series on Cavia porcellus [6] stood at 0.97 µM/kg.

For `C[C@]12CC/C(=N\OCCCN)C[C@@H]1[C@H](O)C[C@@H]1[C@@H]2CC[C@]2(C)C(O)CC[C@@H]12` (stereo not given in full), the Increase with Cavia porcellus [3] came out at 99%. Moreover, the Dead/treated in the series on Cavia porcellus [4] amounted to 1. Besides, in the series with Cavia porcellus [5], the ED80 came to 1.58 µM/kg. The compound further yielded an EDmax in the series with Cavia porcellus [6] of 7.37 µM/kg. The compound further displayed a 50% inhibitory concentration (IC50) in [1] of 2000 nM.

`C[C@]12CCC(=NOCCN)C[C@@H]1[C@@H](O)C[C@@H]1[C@@H]2CC[C@]2(C)C(=O)CC[C@@H]12` (stereo in doubt; 22n) came in with an Increase in the series with Cavia porcellus [3] of 154%. Moreover, in the series on Cavia porcellus [4], the Dead/treated was found to be 1. The same compound had an ED80 in the series on Cavia porcellus [5] of 14.8 µM/kg. Further, the EDmax with Cavia porcellus [6] was 111.2 µM/kg. The selectivity ratio in series [8] is 9.2. The concentration for half-maximal inhibition (IC50) in [1] is 2500 nM.

Regarding `CC(=O)NCCO/N=C1\CC[C@@]2(C)[C@H](C1)C(=O)C[C@@H]1[C@@H]2CC[C@]2(C)C(=O)CC[C@@H]12`, the IC50 in [1] is over 10000 nM.

With `C[C@]12CCC(=NOCCN)C[C@@H]1[C@@H](O)C[C@@H]1[C@@H]2CC[C@]2(C)C(=O)CC[C@@H]12` (stereo in doubt; 22g), the Dead/treated in the series on Cavia porcellus [10] was determined as 1. Besides, the Increase in the series on Cavia porcellus [3] is listed as 207%. In addition, in the series on Cavia porcellus [5], the ED80 worked out at 5.3 µM/kg. For the same compound, the EDmax in the series on Cavia porcellus [6] was found to be 54.6 µM/kg. This compound also came in with an LD/ED80 in the series on Cavia porcellus [11] of 17.8. Besides, in [1], 1200 nM corresponded to half-maximal inhibition (IC50).

`C[C@]12CCC(=NOCCN)C[C@@H]1[C@H](O)CC1C2CC[C@]2(C)C(O)CC[C@@H]12` (stereo not given in full) came in with an IC50 in [1] of 1600 nM.

With `C[C@]12CCC(=NOCCN)C[C@@H]1C(=O)C[C@@H]1[C@@H]2CC[C@]2(C)C(=O)CC[C@@H]12` [ISTAROXIME], the Increase in the series on Cavia porcellus [3] is 190%. In the series on Cavia porcellus [12], the Dead/treated worked out at 7. Moreover, in the series with Cavia porcellus [5], the ED80 was determined as 4.84 µM/kg. Further, the EDmax with Cavia porcellus [6] was found to be 17.9 µM/kg. For the same compound, the selectivity ratio in series [8] was found to be 20.2.

For `C[C@]12CC/C(=N\OCCN)C[C@@H]1C(O)C[C@@H]1[C@@H]2CC[C@]2(C)C(O)CC[C@@H]12` (stereo not given in full), the IC50 in series [1] was 10000 nM.

In series [1], `C[C@]12CC/C(=N\OCCN)C[C@@H]1C(=O)C[C@@H]1[C@@H]2CC[C@]2(C)C(O)CC[C@@H]12` (stereo not given in full) showed a half-inhibitory concentration (IC50) of 600 nM.
